The source of these data is ChEMBL document CHEMBL2046441, “Synthesis and SAR of 4-aminocyclopentapyrrolidines as N-type Ca²⁺ channel blockers with analgesic activity” (Bioorg Med Chem, 2012).

Bounds are passed on as bounds.

A short description of assay [1]: Inhibition of L-type calcium channel in mouse ND7/23 cells by FLIPR based Ca(2+) flux assay. It is filed as cell-based. In outline:
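ND7/23 cells were grown in DMEM with 10% heat-inactivated FBS and seeded at 5.0 × 10⁴ cells/well. After 24 h at 37 °C, 5% CO₂, cells were loaded with calcium dye in HBSS/20 mM HEPES pH 7.4 for 1.5 h at room temperature. Compounds were added for 3 min, then channels were activated with HBSS containing 50 mM KCl/2.5 mM CaCl₂.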

Assay [2] is described as follows: Inhibition of Voltage-dependent N-type calcium channel in human IMR32 cells by FLIPR based Ca(2+) flux assay. It is filed as cell-based, IMR-32. In outline:
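IMR32 cells were plated at 120,000/well and grown 48 h at 37 °C, 5% CO₂. Cells were loaded with Calcium 4 dye in HBSS/1 mM HEPES pH 7.4 for 1.5 h at room temperature, with antagonists present for 1 h of loading.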

The test system of assay [3] is Rattus norvegicus. Description: Analgesic activity in ip dosed Sprague-Dawley rat osteoarthritis pain model assessed as increase in maximum compressive grip force dosed 30 mins before grip force assessment. It is filed as functional, organism-based. The gist of the method: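 Male Sprague-Dawley rats (200–350 g) were tested at least 21 days after MIA injection. Dosing was 3, 10 or 30 mg/kg ip in 10% DMSO/PEG 400, 30 min before testing; n = 12 per group. Hindlimb grip force was measured twice ~2 min apart to get CFmax, normalised to body weight. Vehicle group set as 0%, age-matched naive group as 100%.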

Assay [4] has as its system Rattus norvegicus. Description: Analgesic activity in ip dosed Sprague-Dawley rat acute inflammatory pain model assessed as reduction in carrageenan-induced thermal hypersensitivity of paw withdrawal latency dosed 30 mins before thermal hypersensitivity assessment. It is filed as functional, organism-based. In outline:
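Male rats 200–350 g; 10% DMSO/PEG400 vehicle; doses 3, 10, 30 mg/kg ip, n = 6. Carrageenan is injected into the plantar surface of the right hind paw. After 2 h, a Hargreaves radiant heat stimulus is applied on 30 °C glass, with cut-off 20.48 s. Both paws are tested in 3 trials about 5 min apart. Latency is taken as the mean of the two shortest readings.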

For assay [5], the target named is Voltage-dependent N-type calcium channel subunit alpha-1B (Rattus norvegicus) (UniProt Q02294). The settings on record: HEK293, 0.3 uM.
Assay [6] shares this target. The settings on record: HEK293, 0.3 uM. The source holds these as a separate data set.
[7] abbreviates: Homo sapiens, IMR-32, read-out: IC50.
[8] abbreviates: Homo sapiens, IMR-32, read-out: pIC50 (converted).

Voltage-dependent N-type calcium channel subunit alpha-1B (Rattus norvegicus), sequence (Q02294 whole entry, looked up): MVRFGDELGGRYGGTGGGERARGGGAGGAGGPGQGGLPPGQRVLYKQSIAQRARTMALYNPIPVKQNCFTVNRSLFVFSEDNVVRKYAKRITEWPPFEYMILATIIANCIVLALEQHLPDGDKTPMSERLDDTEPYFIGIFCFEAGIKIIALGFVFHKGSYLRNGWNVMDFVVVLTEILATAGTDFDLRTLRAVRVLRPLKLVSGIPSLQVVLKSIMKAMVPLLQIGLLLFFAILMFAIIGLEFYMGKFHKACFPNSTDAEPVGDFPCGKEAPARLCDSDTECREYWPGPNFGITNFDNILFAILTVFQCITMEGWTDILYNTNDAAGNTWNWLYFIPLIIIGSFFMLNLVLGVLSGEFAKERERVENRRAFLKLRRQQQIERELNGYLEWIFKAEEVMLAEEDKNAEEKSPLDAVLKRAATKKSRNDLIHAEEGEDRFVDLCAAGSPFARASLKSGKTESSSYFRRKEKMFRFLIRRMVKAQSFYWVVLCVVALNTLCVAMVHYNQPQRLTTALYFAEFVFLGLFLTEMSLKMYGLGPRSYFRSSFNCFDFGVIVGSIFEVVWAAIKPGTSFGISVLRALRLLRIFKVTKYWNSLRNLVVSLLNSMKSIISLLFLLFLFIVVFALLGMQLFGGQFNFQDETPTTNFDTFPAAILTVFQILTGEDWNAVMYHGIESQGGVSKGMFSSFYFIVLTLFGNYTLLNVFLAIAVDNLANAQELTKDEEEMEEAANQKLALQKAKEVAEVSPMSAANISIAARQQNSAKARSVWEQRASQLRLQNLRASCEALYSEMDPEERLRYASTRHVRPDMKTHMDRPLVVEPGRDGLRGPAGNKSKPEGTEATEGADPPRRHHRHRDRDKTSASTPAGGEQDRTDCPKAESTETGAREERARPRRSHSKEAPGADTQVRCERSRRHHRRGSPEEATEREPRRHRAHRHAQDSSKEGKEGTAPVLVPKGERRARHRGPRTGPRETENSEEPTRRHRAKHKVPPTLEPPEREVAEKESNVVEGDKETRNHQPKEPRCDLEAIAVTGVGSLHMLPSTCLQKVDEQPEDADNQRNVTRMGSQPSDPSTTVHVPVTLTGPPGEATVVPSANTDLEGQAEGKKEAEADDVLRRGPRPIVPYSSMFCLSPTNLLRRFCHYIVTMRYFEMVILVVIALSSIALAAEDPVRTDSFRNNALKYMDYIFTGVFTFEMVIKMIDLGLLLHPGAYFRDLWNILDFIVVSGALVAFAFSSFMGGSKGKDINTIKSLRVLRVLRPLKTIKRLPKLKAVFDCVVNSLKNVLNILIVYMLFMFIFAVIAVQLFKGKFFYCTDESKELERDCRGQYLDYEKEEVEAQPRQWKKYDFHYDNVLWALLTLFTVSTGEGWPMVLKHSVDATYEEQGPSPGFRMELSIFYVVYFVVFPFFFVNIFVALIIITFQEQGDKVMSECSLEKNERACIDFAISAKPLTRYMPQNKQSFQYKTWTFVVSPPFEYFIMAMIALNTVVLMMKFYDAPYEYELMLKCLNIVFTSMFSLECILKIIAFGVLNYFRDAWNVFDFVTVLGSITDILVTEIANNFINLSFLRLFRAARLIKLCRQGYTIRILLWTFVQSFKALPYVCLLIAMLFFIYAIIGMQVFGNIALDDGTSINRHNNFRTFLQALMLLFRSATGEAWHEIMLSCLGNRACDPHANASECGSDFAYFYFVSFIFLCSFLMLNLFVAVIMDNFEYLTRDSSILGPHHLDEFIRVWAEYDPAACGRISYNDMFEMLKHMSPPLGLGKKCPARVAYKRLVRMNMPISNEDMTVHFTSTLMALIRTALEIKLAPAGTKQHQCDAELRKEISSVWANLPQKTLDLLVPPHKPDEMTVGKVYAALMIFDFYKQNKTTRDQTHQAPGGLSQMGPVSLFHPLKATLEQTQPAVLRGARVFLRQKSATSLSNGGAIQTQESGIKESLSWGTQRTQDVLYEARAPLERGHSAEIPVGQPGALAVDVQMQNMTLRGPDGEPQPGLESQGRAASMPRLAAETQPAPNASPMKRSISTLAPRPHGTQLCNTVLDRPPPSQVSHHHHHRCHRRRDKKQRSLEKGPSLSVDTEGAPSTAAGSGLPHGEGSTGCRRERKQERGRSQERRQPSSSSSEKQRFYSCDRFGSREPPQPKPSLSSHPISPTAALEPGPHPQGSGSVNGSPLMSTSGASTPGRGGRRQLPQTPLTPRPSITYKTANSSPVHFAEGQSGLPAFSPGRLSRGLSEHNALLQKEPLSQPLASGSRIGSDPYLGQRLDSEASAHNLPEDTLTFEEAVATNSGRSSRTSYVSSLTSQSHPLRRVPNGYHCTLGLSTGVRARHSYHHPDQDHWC

On to `O=C(N[C@H]1CC[C@H]2CN(Cc3cccc(OC(F)(F)F)c3)C[C@H]21)C(C1CCCCC1)C1CCCCC1`, for which the IC50 in assay [1] (read-out: IC50) is greater than 30000 nM; in assay [2] (setting [7]), 510 nM; in assay [2] (setting [8]), 417 nM.

With `O=C(N[C@H]1CC[C@H]2CN(Cc3ccccc3F)C[C@H]21)C(C1CCCCC1)C1CCCCC1`, the IC50 in assay [1] (read-out: IC50) is greater than 30000 nM; in assay [2] (setting [7]), 1120 nM; in assay [2] (setting [8]), 1120 nM.

Regarding `O=C(N[C@H]1CC[C@H]2CN(Cc3ccccc3C(F)(F)F)C[C@H]21)C(C1CCCCC1)C1CCCCC1`, the IC50 in assay [1] (read-out: IC50) was greater than 30000 nM; in assay [2] (setting [7]) it was 2430 nM; in assay [2] (setting [8]), 2450 nM.

As for `O=C(N[C@H]1CC[C@H]2CN(Cc3ccccc3)C[C@H]21)C1(c2ccccc2)CCCCC1` (relative stereo), the IC50 is 5560 nM in assay [1] (read-out: IC50), 5620 nM in assay [1] (read-out: pIC50 (converted)), 1040 nM in assay [2] (setting [7]) and 1020 nM in assay [2] (setting [8]).

In the case of `CCCC(CCC)C(=O)N[C@H]1CC[C@H]2CN(Cc3cccc(C(F)(F)F)c3)C[C@H]21` (relative stereo), the IC50 was 20100 nM in assay [1] (read-out: IC50), 20400 nM in assay [1] (read-out: pIC50 (converted)), 950 nM in assay [2] (setting [7]) and 955 nM in assay [2] (setting [8]).

Take `Cc1cccc(CN2C[C@@H]3CC[C@H](NC(=O)C(C4CCCCC4)C4CCCCC4)[C@@H]3C2)c1`: the IC50 in assay [1] (read-out: IC50) was 22300 nM; in assay [1] (read-out: pIC50 (converted)), 22400 nM; in assay [2] (setting [7]), 860 nM; in assay [2] (setting [8]) it was 851 nM.

On to `O=C(N[C@H]1CC[C@H]2CN(Cc3ccccc3)C[C@H]21)C1(c2ccccc2)CCCC1` (racemic), for which the IC50 in assay [1] (read-out: IC50) is 4840 nM; in assay [1] (read-out: pIC50 (converted)), 4790 nM; in assay [2] (setting [7]) it was 1930 nM; in assay [2] (setting [8]), 1950 nM.

As to `CC(C)C(C(=O)N[C@H]1CC[C@H]2CN(Cc3cccc(C(F)(F)F)c3)C[C@H]21)c1ccccc1` (mixture of isomers), the IC50 in assay [1] (read-out: IC50) is 5000 nM; in assay [1] (read-out: pIC50 (converted)) it was 5010 nM; in assay [2] (setting [7]), 360 nM; in assay [2] (setting [8]) it was 355 nM.

Usually pIC50 stands for −log10 of the IC50, conventionally taken in molar units. Take `O=C(N[C@H]1CC[C@H]2CN(Cc3ccccc3)C[C@H]21)C(C1CCCCC1)C1CCCCC1` (relative stereo): the IC50 in assay [1] (read-out: IC50) was greater than 30000 nM; in assay [2] (imr-32, read-out: IC50) it was 4670 nM. Further, the pIC50 in assay [2] (imr-32) amounted to 5.33.

Regarding `O=C(N[C@H]1CC[C@H]2CN(Cc3cccc(C(F)(F)F)c3)C[C@H]21)C(c1ccc(F)cc1)c1ccc(F)cc1` (relative stereo), the IC50 in assay [1] (read-out: IC50) is 7100 nM; in assay [1] (read-out: pIC50 (converted)) it was 7080 nM; in assay [2] (setting [7]), 640 nM; in assay [2] (setting [8]), 646 nM.

For `O=C(N[C@H]1CC[C@H]2CN(Cc3cccc(C(F)(F)F)c3)C[C@H]21)C(C1CCCCC1)C1CCCCC1` (relative stereo), the IC50 in assay [1] (read-out: IC50) is greater than 30000 nM; in assay [2] (imr-32, read-out: IC50), 1070 nM. The pIC50 in assay [2] (imr-32) is 5.97.

As to `O=C(N[C@H]1CC[C@H]2CN(Cc3cccc(C(F)(F)F)c3)C[C@H]21)C1CCCC1` (relative stereo), the IC50 was 12800 nM in assay [1] (read-out: IC50), 12900 nM in assay [1] (read-out: pIC50 (converted)), 2310 nM in assay [2] (setting [7]) and 2290 nM in assay [2] (setting [8]).

Consider `O=C(N[C@H]1CC[C@H]2CN(Cc3cccc(F)c3)C[C@H]21)C(C1CCCCC1)C1CCCCC1`, for which the IC50 in assay [1] (read-out: IC50) was greater than 30000 nM; in assay [2] (setting [7]), 990 nM; in assay [2] (setting [8]) it was 977 nM.

Take `O=C(N[C@@H]1CC[C@@H]2CN(Cc3ccccc3)C[C@@H]21)C(c1ccccc1)C1CCCCC1` (mixture of isomers): the IC50 in assay [1] (read-out: IC50) was greater than 30000 nM; in assay [2] (setting [7]), 1060 nM; in assay [2] (setting [8]) it was 1070 nM.

`O=C(N[C@H]1CC[C@H]2CN(Cc3ccc(F)cc3)C[C@H]21)C(C1CCCCC1)C1CCCCC1`: the IC50 was 22900 nM in assay [1] (read-out: IC50), 22900 nM in assay [1] (read-out: pIC50 (converted)), 740 nM in assay [2] (setting [7]) and 741 nM in assay [2] (setting [8]).

In the case of `CC(C)C(C(=O)N[C@@H]1CC[C@@H]2CN(Cc3ccccc3)C[C@@H]21)c1ccccc1` (mixture of isomers), the IC50 in assay [1] (read-out: IC50) was 7210 nM; in assay [1] (read-out: pIC50 (converted)) it was 7240 nM; in assay [2] (setting [7]) it was 1460 nM; in assay [2] (setting [8]) it was 1480 nM.

In the case of `O=C(N[C@H]1CC[C@H]2CN(Cc3ccccc3)C[C@H]21)C(c1ccccc1)C1CCCC1` (relative stereo), the IC50 is 5150 nM in assay [1] (read-out: IC50), 5130 nM in assay [1] (read-out: pIC50 (converted)), 920 nM in assay [2] (setting [7]) and 933 nM in assay [2] (setting [8]).

For the compound `O=C(N[C@H]1CC[C@H]2CN(Cc3cccc(C(F)(F)F)c3)C[C@H]21)C(c1ccccc1)c1ccccc1` (racemic), the IC50 in assay [1] (read-out: IC50) was 6300 nM; in assay [1] (read-out: pIC50 (converted)), 6310 nM; in assay [2] (setting [7]), 670 nM; in assay [2] (setting [8]) it was 661 nM.

For `O=C(N[C@H]1CC[C@H]2CN(Cc3cccc(C(F)(F)F)c3)C[C@H]21)C1CCCCC1` (racemic), the IC50 is 16100 nM in assay [1] (read-out: IC50), 16200 nM in assay [1] (read-out: pIC50 (converted)), 1260 nM in assay [2] (setting [7]) and 1260 nM in assay [2] (setting [8]).

For the compound `CCC(CC)C(=O)N[C@H]1CC[C@H]2CN(Cc3cccc(C(F)(F)F)c3)C[C@H]21` (racemic), the IC50 was 19000 nM in assay [1] (read-out: IC50), 19100 nM in assay [1] (read-out: pIC50 (converted)), 2070 nM in assay [2] (setting [7]) and 2090 nM in assay [2] (setting [8]).

As for `O=C(N[C@@H]1CC[C@@H]2CN(Cc3cccc(C(F)(F)F)c3)C[C@@H]21)C(C1CCCCC1)C1CCCCC1`, the IC50 in assay [1] (read-out: IC50) was greater than 30000 nM; in assay [2] (setting [7]), 1400 nM.

Regarding `O=C(N[C@H]1CC[C@H]2CN(Cc3ccccc3)C[C@H]21)C(C1CCCCC1)C1CCCCC1`, in assay [2] (imr-32), the pIC50 was determined as 4.78. Further, in assay [2] (imr-32, read-out: IC50), the IC50 turned out to be 16500 nM.

`O=C(N[C@H]1CC[C@H]2CN(Cc3cccc(C(F)(F)F)c3)C[C@H]21)C1CCCCCC1` (racemic): the IC50 in assay [1] (read-out: IC50) was 9300 nM; in assay [1] (read-out: pIC50 (converted)), 13800 nM; in assay [2] (setting [7]), 560 nM; in assay [2] (setting [8]), 562 nM.

For orientation: inhibition means the share of the control response that was lost under treatment. `O=C(N[C@H]1CC[C@H]2CN(Cc3cccc(C(F)(F)F)c3)C[C@H]21)C(C1CCCCC1)C1CCCCC1`: the Activity result in assay [3] and in assay [4] was “Dose-dependent effect” in each case. Also, the inhibition in assay [5] amounted to 77%; in assay [6], 49%.
